GSK3 alpha inh – inhibitors of human GSK-3 alpha kinase; ADP-Glo luminescence, 60 min; inhibition, % at 10 µM; hit rate 0.1% among 320,000; AID 2650;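 active = more than half of replicates show inhibition above 20%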;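 also: GST-tagged GSK-3 alpha with peptide substrate and 25 µM ATP; 0% = DMSO neutral wells and 100% = GW8510 positive control wells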
GSK3beta inhib – inhibitors of human GSK3beta kinase | activity score (negative = inhibition), % at 10 µM | hit rate 0.038% among 300,000 | GST-GSK3beta kinase, ADP-Glo luminescence, 60 min; active compounds read low | P49841 | AID 2097;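 active = more than half of replicate wells score below -50%, meaning over 50% inhibition versus plate controls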;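 also: 0% = median DMSO wells and -100% = median GW8510 positive control wells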
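Test system – GST-tagged human GSK3beta kinase, cell-free · Incubation – 60 min enzyme reaction, room temperature · Signal – ADP-Glo luminescence · Also added – peptide substrate and ATP at 25 µM · Controls – DMSO neutral wells and GW8510 at 20 µM as positive · Buffer or medium – Tris/MgCl2 kinase buffer · Measure – Luminescence-derived activity versus plate DMSO and GW8510 wells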
Dyrk1A ADPGlo – Dyrk1A (rat) kinase inhibition; Q63470; ADP-Glo luminescence, NFATc1 peptide; inhibition, % at 12.5 µM; hit rate 0.43% among 310,000; in the data active = inhibition above about 50%;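 also: plate controls were vehicle with enzyme for no effect and no enzyme for full effect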
CDK5 p35 inh – CDK5/p35 (human) kinase inhibition. Q00535+Q15078. Recombinant CDK5/p35, ADP-Glo luminescence, 60 min. inhibition, % at 10 µM. hit rate 0.01% among 330,000;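 active = highest replicate inhibition of at least 50% and at least 75% of replicates reaching 50%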;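 also: plate controls were DMSO neutral control for no effect and GW8510 at 10 µM for full effect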
Target sequence (Q00535 whole entry, looked up): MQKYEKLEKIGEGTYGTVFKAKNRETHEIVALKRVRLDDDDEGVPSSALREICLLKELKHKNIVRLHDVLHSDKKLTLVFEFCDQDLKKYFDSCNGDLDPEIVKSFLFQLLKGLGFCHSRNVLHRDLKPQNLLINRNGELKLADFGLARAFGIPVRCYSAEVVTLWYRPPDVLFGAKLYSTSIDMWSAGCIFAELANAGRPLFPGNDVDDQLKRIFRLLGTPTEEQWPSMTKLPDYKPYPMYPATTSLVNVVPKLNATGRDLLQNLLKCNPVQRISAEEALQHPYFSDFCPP
Target sequence (Q15078 whole entry, looked up): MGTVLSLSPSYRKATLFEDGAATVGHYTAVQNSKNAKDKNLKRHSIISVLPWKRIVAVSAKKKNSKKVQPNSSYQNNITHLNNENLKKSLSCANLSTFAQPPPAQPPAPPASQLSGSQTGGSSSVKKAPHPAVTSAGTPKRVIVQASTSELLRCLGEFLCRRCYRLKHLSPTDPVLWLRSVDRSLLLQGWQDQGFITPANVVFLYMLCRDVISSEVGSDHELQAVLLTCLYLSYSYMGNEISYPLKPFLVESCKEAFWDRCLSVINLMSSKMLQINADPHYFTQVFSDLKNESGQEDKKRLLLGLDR
STK33 inh – inhibitors of human STK33 kinase; purified STK33, MBP phosphorylation, ADP-Glo luminescence; hit rate 0.073% among 320,000; inhibition, % at 10 µM; Q9BYT3;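 active = inhibition at or above 25%, using the most active replicate where run in duplicate; inactive = inhibition below 25%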
The depositor's hits bear a star; . = no result shown. Many of the other results were omitted from the sample, so hits are more common in it than they were.

SMILES	GSK3 alpha inh	GSK3beta inhib	Dyrk1A ADPGlo	CDK5 p35 inh	STK33 inh
O=C(Nc1ccccc1C(=O)O)c1cccc(C(=O)Nc2ccccc2C(=O)O)c1	-5	5	6	-1	57*
CCOC(=O)C1=C(C)Nc2ncnn2C1c1c[nH]c2ccccc12 (centres undefined)	71*	-74*	-2	5	-1
CCOc1ccccc1C(=O)Nc1cc(Cl)ccc1O	0	-3	23	0	26*
c1ccc(CNc2ncnc3scc(-c4cccs4)c23)nc1	57*	-37	25	-4	11
CNc1nc(N)c([N+](=O)[O-])c(NCC2CCCO2)n1 (centres undefined)	47	-27	.	1	4
Clc1ccc(/C=N/Nc2ncnc3nc[nH]c23)cc1	61*	-36	14	11	6
N#C/C(=C\c1ccc(O)c(O)c1)C(=O)c1ccc(O)c(O)c1	9	.	48	13	28*
COc1ccc(Cl)cc1NC(=O)CN(C)C(=O)Cn1cnc2c1c(=O)n(C)c(=O)n2C	-1	1	9	2	0
CCN(CC)Cc1c(C(=O)N/N=C/c2ccc(C)o2)nnn1-c1nonc1N	32	-1	-2	0	0
O=C(/C(=C/c1cccnc1)n1ccnc1)c1ccc(Cl)cc1Cl	-3	2	-3	1	0
Nc1nc(-c2ccccc2)[nH]c(=O)c1N	2	-1	75*	2	3
CN(C)CCCNc1nc(N)c([N+](=O)[O-])c(NC2CCCCC2)n1	98*	-81*	23	2	3
O=C(COc1ccccc1Cl)Nc1ccccc1C(=O)N1CCCCC1	1	-1	-1	-1	-1
Cc1oc2c(Cl)c(Cl)c(O)c(CN(C)C)c2c1C(=O)c1ccc(Cl)cc1	70*	7	15	0	-1
N#CCCn1cc(/C=N/O)c(-c2cccc([N+](=O)[O-])c2)n1	64*	-26	20	3	0
O=C(O)c1cc2ccccc2c(N=Nc2cccnc2)c1O	0	-5	73*	1	1
O=C(Nc1cccnc1)c1ccc(Br)s1	0	5	10	-1	1
Brc1ccc2[nH]c3c(c2c1)CCC3	-2	-2	.	0	1
Cc1ccc(CNC(=O)C2CCN(S(=O)(=O)c3cccc4nonc34)CC2)cc1	-2	5	-3	-1	-1
CN1CCCC1CCNc1ccc2c(=O)c3ccccc3oc2c1 (centres undefined)	7	2	16	0	13
O=C1[C@@H](Oc2ccccc2)[C@@H](c2ccncc2)N1c1ccncc1	.	.	-4	4	.
O=c1c2ccccc2oc2ccc(NCCCN3CCOCC3)cc12	3	2	5	3	50*
Fc1cccc(Cl)c1CSc1nnc(-c2ccncc2)o1	57*	-34	37	1	2
O=C(COc1ccccc1Cl)N1CCN(c2ccc([N+](=O)[O-])c(N3CCOCC3)c2)CC1	-2	0	3	-3	0
Nc1nc(N)nc(-c2cc(F)ccc2O)n1	9	.	36	13	14
SMILES	GSK3 alpha inh	GSK3beta inhib	Dyrk1A ADPGlo	CDK5 p35 inh	STK33 inh
CC1CCCCN1c1ncnc(N)c1[N+](=O)[O-] (centres undefined)	1	-68*	.	5	0
COc1ccc2c(c1)-c1nc(NC(=O)c3ccco3)sc1CC2	-1	2	35	-1	1
Cc1nc(Nc2ccccc2)sc1C(=O)c1ccccc1	6	-15	-5	0	-2
Nc1c(CO)nnn1-c1ccccc1	50*	-21	6	1	1
c1ccc2c(CSc3nnc(-c4ccncc4)o3)cccc2c1	33	-26	25	0	-1
COC(=O)c1ccc(CSc2nnc(-c3ccncc3)o2)o1	66*	-42	-10	0	-1
COc1cc(/C=N/n2c(-c3n[nH]c4c3CCC4)n[nH]c2=S)ccc1O	16	0	-5	4	40*
NS(=O)(=O)c1ccc(CCNC(=O)CSc2nc3ccsc3c(=O)n2CCCCC(=O)O)cc1	0	-1	-4	1	.
O=C(OC1CCOC1=O)C1CCN(S(=O)(=O)c2ccccc2)CC1 (centres undefined)	-3	.	.	1	-1
COc1cc(/C=N/n2c(-c3ccccc3)n[nH]c2=S)cc(OC)c1O	-1	1	-10	2	1
O=c1c(O[C@@H]2O[C@H](CO)[C@@H](O)[C@H](O)[C@H]2O)c(-c2ccc(O)c(O)c2)oc2cc(O)cc(O)c12	.	-47	.	.	.
COc1ccc(C(=O)c2sc(Nc3ccccc3)nc2C)cc1	4	0	4	-1	2
O=S1(=O)c2cccc3cccc(c23)N1Cc1nnc(-c2ccccc2Br)o1	1	-2	12	3	0
CN(c1ncnc(N)c1[N+](=O)[O-])C1CCS(=O)(=O)C1 (centres undefined)	55*	-37	16	1	-1
Nc1nonc1-n1nnc(C(=O)N/N=C/c2ccc(O)cc2)c1CN1CCCCCC1	83*	-64*	11	-1	0
COc1ccc2c(c1O)C(=O)c1ccccc1C2=O	-1	5	.	.	0
CC1=C(C(=O)OC(C)C)C(c2c[nH]c3ccccc23)n2ncnc2N1 (centres undefined)	93*	0	5	0	1
CCN(CC)c1ccc(C=C2C(=O)OC3(CCCCC3)OC2=O)cc1	-2	-1	-2	1	-3
CCc1nc(Nc2ccncc2)c2oc3ccccc3c2n1	0	2	13	-1	1
NS(=O)(=O)c1ccc2c(c1)C(=NO)c1cc(S(N)(=O)=O)ccc1-2	-1	2	6	0	72*
O=C(Nc1ccc(F)cc1)C1CCCN(S(=O)(=O)c2ccc3[nH]c(=O)ccc3c2)C1 (centres undefined)	0	0	-1	0	0
Nc1cccc2cccc([N+](=O)[O-])c12	.	.	-1	7	.
CC(=O)N/C(=C\c1ccc(F)cc1)C(=O)OCc1ccccc1	-1	3	0	0	0
CSc1nc2ncc3c(n2n1)CC1c2ccccc2CCN1C3=O (centres undefined)	72*	-27	0	-2	0
COc1ccc(C2=CC3=C(Br)C(=O)C(C)(O)C(=O)C3=CO2)cc1 (centres undefined)	0	2	4	3	29*
O=C(C=P(c1ccccc1)(c1ccccc1)c1ccccc1)c1ccccc1-c1ccccc1C(=O)C=P(c1ccccc1)(c1ccccc1)c1ccccc1	.	.	3	1	.
C=CCN(C(=O)CCC(=O)Nc1cc(C)on1)C(C(=O)NC1CCCC1)c1ccc(C)cc1 (centres undefined)	2	5	-5	-1	-1
COc1ccccc1NC(=O)C1CCN(C(=O)NCc2ccccc2)CC1	-2	3	-7	1	-4
COc1cc(/C=N/n2c(C3CCCCC3)n[nH]c2=S)ccc1O	24	-10	14	9	34*
